This note sets out measurements from ChEMBL document CHEMBL3632517, “Chemical conjugation of 2-hexadecynoic acid to C5-curcumin enhances its antibacterial activity against multi-drug resistant bacteria” (Bioorg Med Chem Lett, 2015).

Data set [1] has as its system Staphylococcus aureus. As to the kind of experiment: Antibacterial activity against methicillin-resistant Staphylococcus aureus CIMRSA6 after 18 to 24 hrs by spectrophotometric analysis. Type of data set: functional, organism-based.
In data set [2] the test system is Staphylococcus aureus. As to the kind of experiment: Antibacterial activity against methicillin-resistant Staphylococcus aureus CIMRSA5 after 18 to 24 hrs by spectrophotometric analysis. It counts as functional, organism-based.
In data set [3] the test system is Staphylococcus aureus. As to the kind of experiment: Antibacterial activity against methicillin-resistant Staphylococcus aureus CIMRSA3 after 18 to 24 hrs by spectrophotometric analysis. It counts as functional, organism-based.
In data set [4] the test system is Staphylococcus aureus. As to the kind of experiment: Antibacterial activity against methicillin-resistant Staphylococcus aureus CIMRSA1 after 18 to 24 hrs by spectrophotometric analysis. Type of data set: functional, organism-based.
In data set [5] the test system is Staphylococcus aureus. Description: Antibacterial activity against methicillin-resistant Staphylococcus aureus ATCC 43300 after 18 to 24 hrs by spectrophotometric analysis. It counts as functional, organism-based.
Data set [6] has as its system Staphylococcus aureus. Description: Antibacterial activity against methicillin-resistant Staphylococcus aureus CIMRSA7 after 18 to 24 hrs by spectrophotometric analysis. It counts as functional, organism-based.
The test system of data set [7] is Staphylococcus aureus. As to the kind of experiment: Antibacterial activity against methicillin-resistant Staphylococcus aureus CIMRSA2 after 18 to 24 hrs by spectrophotometric analysis. It counts as functional, organism-based.
For the next data set, the system named is Escherichia coli. Description: Antibacterial activity against Escherichia coli ATCC 25922 after 18 to 24 hrs by spectrophotometric analysis. Type of data set: functional, organism-based.
For data set [8], the system named is Staphylococcus aureus. As to the kind of experiment: Antibacterial activity against methicillin-resistant Staphylococcus aureus CIMRSA4 after 18 to 24 hrs by spectrophotometric analysis. It counts as functional, organism-based.
Data set [9] in a line: Therapeutic index, ratio of IC50 for human PBMC to IC50 for methicillin-resistant Staphylococcus aureus ATCC 43300. Particulars: read-out: Ratio IC50. The method in brief: (§1)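 Therapeutic index is PBMC cytotoxicity IC50 divided by the antibacterial IC50 against each MRSA strain. PBMCs came from healthy volunteers, and their viability was read by CTG luminescent cell viability assay. Experiments were run in triplicate (N = 3).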

Data set [10] can be described thus: Therapeutic index, ratio of IC50 for human PBMC to IC50 for methicillin-resistant Staphylococcus aureus CIMRSA7. Conditions: read-out: Ratio IC50. The method in brief: as §1
For another data set, the system named is PBMC. Description: Cytotoxicity against human PBMC after 3 days by CTG luminescent cell viability assay. It counts as cell-based. Conditions: 72 h.
Data set [11] is described as follows: Therapeutic index, ratio of IC50 for human PBMC to IC50 for methicillin-resistant Staphylococcus aureus CIMRSA1. Conditions: read-out: Ratio IC50. The method in brief:
as §1

A short description of data set [12]: Therapeutic index, ratio of IC50 for human PBMC to IC50 for methicillin-resistant Staphylococcus aureus CIMRSA6. Particulars: read-out: Ratio IC50. The method in brief: as §1
Data set [13] is described as follows: Therapeutic index, ratio of IC50 for human PBMC to IC50 for methicillin-resistant Staphylococcus aureus CIMRSA2. Particulars: read-out: Ratio IC50. The method in brief:
as §1

Data set [14] can be described thus: Ratio of IC50 for human PBMC to IC50 for African green monkey Vero cells. Type of data set: cell-based. Particulars: human PBMC versus Vero cells, read-out: Ratio IC50.
Data set [15] addresses DNA gyrase (Staphylococcus aureus) (UniProt P0A0K8+P20831). As to the kind of experiment: (§2) Inhibition of supercoiling activity of Staphylococcus aureus DNA gyrase using relaxed pHOT1 plasmid DNA after 60 mins using ethidium bromide staining by […]electrophoresis analysis. Type of data set: protein-complex assay.
Data set [16] in a line: Therapeutic index, ratio of IC50 for human PBMC to IC50 for methicillin-resistant Staphylococcus aureus CIMRSA3. Conditions: read-out: Ratio IC50. The method in brief:
as §1

The nature of data set [17]: Therapeutic index, ratio of IC50 for human PBMC to IC50 for methicillin-resistant Staphylococcus aureus CIMRSA5. Conditions: read-out: Ratio IC50. The method in brief: as §1
For another data set, the system named is Vero. Description: Cytotoxicity against African green monkey Vero cells after 3 days by CTG luminescent cell viability assay. Particulars: Chlorocebus sabaeus, 72 h. Type of data set: cell-based.
The nature of data set [18]: Therapeutic index, ratio of IC50 for human PBMC to IC50 for methicillin-resistant Staphylococcus aureus CIMRSA4. Particulars: read-out: Ratio IC50. The method in brief: as §1
The target in a further data set is DNA gyrase (Staphylococcus aureus, UniProt P0A0K8+P20831). The data set is described as §2. Type of data set: protein-complex assay.

Values after ≈ are worked out from the molar mass of the structure shown. Active and inactive are the calls of the source. The calls are words filed in the database; no cut-off is given here.

Chain of DNA gyrase (Staphylococcus aureus) (P0A0K8 2-644 limits assumed): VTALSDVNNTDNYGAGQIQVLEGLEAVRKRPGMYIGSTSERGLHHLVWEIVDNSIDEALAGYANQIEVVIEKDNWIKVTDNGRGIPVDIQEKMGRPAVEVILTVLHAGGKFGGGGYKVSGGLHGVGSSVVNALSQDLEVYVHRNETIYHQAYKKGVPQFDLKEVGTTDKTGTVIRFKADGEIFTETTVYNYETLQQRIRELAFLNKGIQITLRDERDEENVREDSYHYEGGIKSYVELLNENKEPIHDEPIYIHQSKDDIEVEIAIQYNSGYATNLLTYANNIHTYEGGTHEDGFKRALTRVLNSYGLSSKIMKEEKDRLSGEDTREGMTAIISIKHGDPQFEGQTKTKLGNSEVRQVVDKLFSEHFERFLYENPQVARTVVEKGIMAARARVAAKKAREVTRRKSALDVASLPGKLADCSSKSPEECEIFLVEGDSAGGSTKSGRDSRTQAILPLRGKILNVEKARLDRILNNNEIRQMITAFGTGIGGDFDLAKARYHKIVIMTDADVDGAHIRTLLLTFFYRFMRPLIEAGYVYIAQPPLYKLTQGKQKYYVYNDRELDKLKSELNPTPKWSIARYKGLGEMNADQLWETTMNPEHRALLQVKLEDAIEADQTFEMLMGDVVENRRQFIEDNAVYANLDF
Chain of DNA gyrase (Staphylococcus aureus) (P20831 whole entry partner): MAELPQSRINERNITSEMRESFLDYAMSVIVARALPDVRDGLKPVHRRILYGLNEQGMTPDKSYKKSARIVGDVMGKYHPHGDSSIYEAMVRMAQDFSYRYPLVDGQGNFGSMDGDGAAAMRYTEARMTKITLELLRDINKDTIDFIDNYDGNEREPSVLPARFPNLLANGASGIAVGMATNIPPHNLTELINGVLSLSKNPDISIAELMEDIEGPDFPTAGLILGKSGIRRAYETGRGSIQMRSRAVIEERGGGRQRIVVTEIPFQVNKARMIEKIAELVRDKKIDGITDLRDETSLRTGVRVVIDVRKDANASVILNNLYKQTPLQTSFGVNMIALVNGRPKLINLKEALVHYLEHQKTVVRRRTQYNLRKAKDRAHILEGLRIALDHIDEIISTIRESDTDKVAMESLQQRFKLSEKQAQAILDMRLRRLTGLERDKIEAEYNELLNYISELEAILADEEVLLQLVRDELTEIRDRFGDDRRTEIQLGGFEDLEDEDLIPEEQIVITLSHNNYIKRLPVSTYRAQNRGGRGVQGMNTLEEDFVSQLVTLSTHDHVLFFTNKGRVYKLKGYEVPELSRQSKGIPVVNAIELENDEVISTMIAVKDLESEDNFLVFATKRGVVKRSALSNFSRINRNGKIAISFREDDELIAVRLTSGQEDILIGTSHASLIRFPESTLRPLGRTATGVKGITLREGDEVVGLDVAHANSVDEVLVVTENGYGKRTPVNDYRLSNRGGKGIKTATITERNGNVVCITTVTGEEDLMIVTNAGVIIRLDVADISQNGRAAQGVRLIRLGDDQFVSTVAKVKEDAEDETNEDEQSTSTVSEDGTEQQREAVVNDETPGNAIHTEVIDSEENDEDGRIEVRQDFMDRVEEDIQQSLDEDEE
Chain of DNA gyrase (P0A0K8 whole entry): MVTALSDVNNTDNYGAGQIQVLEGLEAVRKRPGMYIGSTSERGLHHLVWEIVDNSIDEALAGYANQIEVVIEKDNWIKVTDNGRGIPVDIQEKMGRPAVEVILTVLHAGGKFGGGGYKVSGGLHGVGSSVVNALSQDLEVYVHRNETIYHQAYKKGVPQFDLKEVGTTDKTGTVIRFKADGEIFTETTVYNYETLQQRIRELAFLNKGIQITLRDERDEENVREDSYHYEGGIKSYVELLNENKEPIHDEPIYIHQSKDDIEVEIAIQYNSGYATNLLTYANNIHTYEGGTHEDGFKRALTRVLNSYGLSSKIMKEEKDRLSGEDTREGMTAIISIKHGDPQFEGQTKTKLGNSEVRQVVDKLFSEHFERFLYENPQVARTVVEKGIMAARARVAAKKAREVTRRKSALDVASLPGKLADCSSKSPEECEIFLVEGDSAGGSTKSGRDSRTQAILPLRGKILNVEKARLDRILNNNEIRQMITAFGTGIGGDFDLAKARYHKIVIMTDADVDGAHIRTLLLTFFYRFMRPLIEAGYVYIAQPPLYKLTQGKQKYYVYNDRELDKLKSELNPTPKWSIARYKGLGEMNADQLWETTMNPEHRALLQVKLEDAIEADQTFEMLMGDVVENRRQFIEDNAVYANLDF
Chain of DNA gyrase (P20831 whole entry): as the sequence (P20831 whole entry partner) above

Consider `COc1cccc(OC)c1C(=O)N[C@@H]1C(=O)N2[C@@H]1SC(C)(C)[C@@H]2C(=O)O` [METHICILLIN], for which the IC50 (in general, the concentration that inhibits the measured activity by half) is 1.2 µg/mL (≈ 3.15 µM) with Staphylococcus aureus [1]; 1.9 µg/mL (≈ 4.99 µM) in the data set with Staphylococcus aureus [2]; 2.2 µg/mL (≈ 5.78 µM) in the data set with Staphylococcus aureus [3]; 2.2 µg/mL (≈ 5.78 µM) with Staphylococcus aureus [4]; 0.98 µg/mL (≈ 2.58 µM) in the data set with Staphylococcus aureus [5]; 1.3 µg/mL (≈ 3.42 µM) in the data set on Staphylococcus aureus [6]. The IC50 was 11.8 µg/mL (≈ 31 µM) in the data set with Staphylococcus aureus [7], greater than 1000 µg/mL in the data set with Escherichia coli and 11.8 µg/mL (≈ 31 µM) with Staphylococcus aureus [8]. Further, the minimal inhibitory concentration (MIC) (commonly the least concentration at which growth counts as inhibited) with Staphylococcus aureus [2] amounted to 3.9 µg/mL (≈ 10.3 µM); against Staphylococcus aureus [3], 3.9 µg/mL (≈ 10.3 µM); in the data set with Staphylococcus aureus [4] it was 7.8 µg/mL (≈ 20.5 µM); in the data set on Staphylococcus aureus [5] it was 1.95 µg/mL (≈ 5.13 µM); in the data set on Staphylococcus aureus [6], 3.9 µg/mL (≈ 10.3 µM); against Staphylococcus aureus [7], 31.3 µg/mL (≈ 82.3 µM). In the data set on Staphylococcus aureus [8], this compound had an MIC of 31.3 µg/mL (≈ 82.3 µM).

As for `COc1cc(/C=C/C(=O)/C=C/c2ccc(O)c(OC)c2)ccc1O`, the selectivity ratio was 0.4 in data set [9]; 0.2 in data set [10]; 0.3 in data set [11]; 0.2 in data set [12]; 0.4 in [13]; 8.2 in data set [14]. Also, the selectivity ratio in [16] was determined as 0.4; in data set [17] it was 0.2; in data set [18], 0.3. The IC50 in the data set on Staphylococcus aureus [1] is 195 µg/mL (≈ 597 µM); in the data set with PBMC, 46.9 µg/mL (≈ 144 µM); in the data set on Staphylococcus aureus [2], 202 µg/mL (≈ 620 µM); with Staphylococcus aureus [3] it was 124 µg/mL (≈ 379 µM); with Staphylococcus aureus [4], 141 µg/mL (≈ 432 µM); in the data set with Staphylococcus aureus [5] it was 111 µg/mL (≈ 341 µM). Moreover, the half-maximal inhibitory concentration (IC50) is 303 µg/mL (≈ 929 µM) in the data set on Staphylococcus aureus [6]; 5.7 µg/mL (≈ 17.5 µM) in the data set with Vero; 133 µg/mL (≈ 409 µM) in the data set with Staphylococcus aureus [7]; greater than 1000 µg/mL in the data set with Escherichia coli; 185 µg/mL (≈ 567 µM) in the data set on Staphylococcus aureus [8]. Besides, the minimum inhibitory concentration (MIC) in the data set with Staphylococcus aureus [1] stood at 500 µg/mL (≈ 1530 µM); in the data set with Staphylococcus aureus [2], 500 µg/mL (≈ 1530 µM); against Staphylococcus aureus [3], 250 µg/mL (≈ 766 µM); against Staphylococcus aureus [4] it was 250 µg/mL (≈ 766 µM); against Staphylococcus aureus [5], 250 µg/mL (≈ 766 µM); against Staphylococcus aureus [6], 500 µg/mL (≈ 1530 µM). The values for the minimum inhibitory concentration (MIC) in the data set on Staphylococcus aureus [7] and in the data set on Staphylococcus aureus [8] were 250 µg/mL (≈ 766 µM) and 500 µg/mL (≈ 1530 µM), respectively. The inhibition entry in data set [15] is “inactive”.

In the case of `CCCCCCCCCCCCCCCC(=O)Oc1ccc(/C=C/C(=O)/C=C/c2ccc(OC(=O)CCCCCCCCCCCCCCC)c(OC)c2)cc1OC`, the IC50 in the data set on Staphylococcus aureus [1], in the data set on Staphylococcus aureus [2], with Staphylococcus aureus [3], with Staphylococcus aureus [4], with Staphylococcus aureus [5] and in the data set on Staphylococcus aureus [6] was greater than 1000 µg/mL in each case. The IC50 in the data set with Staphylococcus aureus [7], with Escherichia coli and in the data set with Staphylococcus aureus [8] was greater than 1000 µg/mL in each case. In addition, the inhibition result in [15] is “inactive”.

With `CCCCCCCCCCCCCC#CC(=O)Oc1ccc(/C=C/C(=O)/C=C/c2ccc(OC(=O)C#CCCCCCCCCCCCCC)c(OC)c2)cc1OC`, the selectivity ratio was 6.2 in data set [9]; 7.2 in data set [10]; 8.1 in data set [11]; 6.3 in data set [12]; 7.1 in [13]; 7.2 in data set [16]. Moreover, the results for the selectivity ratio in data set [17] and in data set [18] were 9.7 and 9.9, respectively. For the same compound, the IC50 was 38.9 µg/mL (≈ 48.9 µM) with Staphylococcus aureus [1]; 247 µg/mL (≈ 310 µM) with PBMC; 25.4 µg/mL (≈ 31.9 µM) in the data set with Staphylococcus aureus [2]; 34.2 µg/mL (≈ 43 µM) with Staphylococcus aureus [3]; 30.3 µg/mL (≈ 38.1 µM) in the data set on Staphylococcus aureus [4]; 39.5 µg/mL (≈ 49.7 µM) in the data set with Staphylococcus aureus [5]. Further, the IC50 against DNA gyrase is 126 µM; in the data set on Staphylococcus aureus [6], 34.2 µg/mL (≈ 43 µM); in the data set on Vero it was greater than 100 µg/mL; in the data set with Staphylococcus aureus [7], 34.9 µg/mL (≈ 43.9 µM); in the data set on Escherichia coli it was greater than 1000 µg/mL; in the data set on Staphylococcus aureus [8], 24.9 µg/mL (≈ 31.3 µM). Also, the MIC with Staphylococcus aureus [1] amounted to 62.5 µg/mL (≈ 78.6 µM); against Staphylococcus aureus [2] it was 31.3 µg/mL (≈ 39.4 µM); in the data set with Staphylococcus aureus [3], 62.5 µg/mL (≈ 78.6 µM); in the data set on Staphylococcus aureus [4], 62.5 µg/mL (≈ 78.6 µM); against Staphylococcus aureus [5] it was 62.5 µg/mL (≈ 78.6 µM); against Staphylococcus aureus [6], 62.5 µg/mL (≈ 78.6 µM). For the same compound, the MIC against Staphylococcus aureus [7] is 62.5 µg/mL (≈ 78.6 µM); with Staphylococcus aureus [8], 31.3 µg/mL (≈ 39.4 µM).

Take `CCCCCCCCCCCCCCCC(=O)O` [PALMITIC ACID]: the IC50 in the data set with Staphylococcus aureus [1], with Staphylococcus aureus [2], in the data set with Staphylococcus aureus [3], in the data set on Staphylococcus aureus [4], in the data set on Staphylococcus aureus [5] and in the data set with Staphylococcus aureus [6] was greater than 1000 µg/mL throughout. Also, the IC50 in the data set on Staphylococcus aureus [7], in the data set with Escherichia coli and with Staphylococcus aureus [8] was greater than 1000 µg/mL in each case.
